Many of the other results were omitted from the sample, so hits are more common in it than they were.
T cell modulator – modulators of CD8 T cell-vesicle binding, primary screen, mouse 2C CD8+ T cells, flow cytometry. actives 0.068% (n = 330,000). 2C CD8+ T cell-vesicle binding; hits give low values. response (vesicle binding), % at 7 µM. AID 2052, 2009;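 active = response, share of CD8 T cells binding vesicles, and their 90th percentile fluorescence all below set limits, cut at about 80% in these data, passing the limit was not always enough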;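 also: values below 100% mean blocked vesicle binding to the CD8+ T cells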
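Material: 2C TCR transgenic mouse naive CD8+ T cells, MACS-purified. Also added: QL9-charged Drosophila Ld/ICAM-1/B7-1 vesicles. Timing: binding 1.5 h at 37 °C. Measured by: high-throughput flow cytometry with anti-B7-1 and anti-CD8 staining. Read-out: percent CD8+ FL2 mean versus row control. Controls: Unloaded micro-vesicles (low), QL9 vesicles with 0.7% DMSO (high).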
ALR inh – inhibitors of human ALR sulfhydryl oxidase, primary screen, biochemical, H2O2 detection, HRP-luminol luminescence, single point; inhibition, % (no concentration beside the values); AID 485317, 2010; FAD-linked sulfhydryl oxidase ALR (Homo sapiens), P55789; purified ALR, DTT oxidation; actives 3.8% (n = 290,000);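 active = mean replicate inhibition above about 79%, with every replicate also reaching it, limit read from the data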
Target sequence (P55789 whole entry, looked up): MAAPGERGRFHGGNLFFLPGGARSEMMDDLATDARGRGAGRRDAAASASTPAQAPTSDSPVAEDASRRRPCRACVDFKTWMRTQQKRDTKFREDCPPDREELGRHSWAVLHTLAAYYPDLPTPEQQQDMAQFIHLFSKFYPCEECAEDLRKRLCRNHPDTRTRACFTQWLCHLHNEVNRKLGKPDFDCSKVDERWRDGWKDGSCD
Glyco luc inh – increase of ERlucT glycosylation luciferase signal, primary screen, N-linked glycosylation inhibitor project, D54 ERlucT cells, luminescence, set 2; D54 ERlucT glycosylation luciferase reporter, 24 h; percent of 100 nM tunicamycin response; reporter increase, % at 12.5 µM; actives 0.23% (n = 360,000); AID 588692, 2011;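 active = mean luciferase reporter signal, scaled so untreated is 0 and the glycosylation-blocking control 100, at or above a set limit in every replicate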;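 also: luciferase carries N-glycosylation sites so blocking glycosylation raises the light; 0% = median of neutral control wells and 100% = median of 100 nM tunicamycin wells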
* marks the source's active call; other numbers are inactive results.

For Cc1cc(N)ccc1-n1nc2ccccc2n1 the results were T cell modulator 408, ALR inh -4 and Glyco luc inh 1.
Cc1nc(C)c(-c2csc(Nc3ccc(N)cc3)n2)s1 was read as T cell modulator 236, ALR inh 51 and Glyco luc inh 0.
Screening O=[N+]([O-])c1cccc(S(=O)(=O)[N-]c2nc3ccccc3nc2-n2cc[n+](Cc3ccccc3)c2)c1 returned T cell modulator 146, ALR inh -11 and Glyco luc inh 10.
`Cc1cc(NC(=O)CSc2c3c(nc4ccccc24)CCC3)no1` gave T cell modulator 430, ALR inh 98* and Glyco luc inh 8.
Screening NC(=O)NC(=O)CC1S/C(=N/N=C2/NC(=O)CS2)NC1=O (stereo not given) returned T cell modulator 239, ALR inh -11 and Glyco luc inh 3.
For O=C(Nc1ccc(N2CCOCC2)cc1)c1csc([C@@H]2C[C@H](O)[C@@H](CO)O2)n1 the results were Glyco luc inh -1.
Screening COCCNC(=O)CSc1c2c(nc3ccc(Cl)cc13)CCCC2 returned T cell modulator 214, ALR inh 98* and Glyco luc inh 3.
Screening O=C(N/N=C/c1ccc(O)c(O)c1)N/N=C/c1ccc(O)c(O)c1 returned T cell modulator 229, ALR inh 100* and Glyco luc inh -3.
Screening Cc1cc(=O)[nH]c(SCC(=O)Nc2ccc(N3CCCCC3)cc2)n1 returned T cell modulator 387, ALR inh 92* and Glyco luc inh 1.
COc1ccc(S(=O)(=O)NC(=O)C2(C)CCN2C(=O)C2CC2)cc1 (stereo not given) was read as Glyco luc inh -1.
For O=C(OCc1ccc(Br)cc1F)c1cc2ccccc2oc1=O the results were T cell modulator 160, ALR inh 0 and Glyco luc inh -1.
Screening O=c1c2ccccc2nc(SCc2ccccc2)n1Cc1ccco1 returned T cell modulator 229 and ALR inh 0.
CCOC(=O)c1oc2ccccc2c1COC(=O)C(C)NC(=O)c1ccco1 (stereo not given) was read as T cell modulator 615 and Glyco luc inh 1.
Screening O=C(Nc1nc(-c2ccccc2)ns1)c1cccs1 returned T cell modulator 455, ALR inh 88* and Glyco luc inh 5.
For COc1cc(/C=N/Nc2cc(C)nc(N)n2)ccc1O the results were T cell modulator 287, ALR inh 98* and Glyco luc inh -4.
For CCOc1cc(/C=N/Nc2nc(C)cc(=O)[nH]2)ccc1O the results were T cell modulator 262, ALR inh 96* and Glyco luc inh 3.
Cc1ccc(NC(=O)CSc2ncn(-c3ccccc3)n2)cc1C was read as T cell modulator 425, ALR inh -3 and Glyco luc inh -1.
For CCn1c(-c2ccco2)nc2ccccc21 the results were T cell modulator 564, ALR inh 6 and Glyco luc inh -2.
CCCSc1cc(NCCOC(C)=O)c([N+](=O)[O-])c2nonc12 was read as T cell modulator 261, ALR inh -16 and Glyco luc inh 8.
`Cc1ccc(C(=O)NC(=S)N(C)C2CCCCC2)cc1` gave T cell modulator 357, ALR inh 2 and Glyco luc inh 0.
Screening COc1ccc(NC(=O)CC(=O)Nc2ccc(OC)cc2OC)c(OC)c1 returned T cell modulator 360, ALR inh -26 and Glyco luc inh 2.
Nc1cccc2c(=O)[nH][nH]c(=O)c12 was read as Glyco luc inh -1.
Screening COC(=O)c1sc(-c2ccc(C(C)(C)C)cc2)cc1NC(=O)c1ccccc1C(=O)O returned T cell modulator 129, ALR inh 92* and Glyco luc inh -1.
`C=CCn1c(NCCO)nc2sc3c(c2c1=O)CCC3` gave T cell modulator 364, ALR inh 86* and Glyco luc inh 3.
COCCn1c(SCC(=O)Nc2cc(C)on2)nc2c(c1=O)SC(C)C2 (stereo not given) was read as T cell modulator 348 and Glyco luc inh 4.
`O=S(=O)(Nc1cc(Sc2ncn[nH]2)c(O)c2ccccc12)c1ccccc1` gave Glyco luc inh 14.
CCOC(=O)N1CCN(C(=O)CSCc2ccccc2Cl)CC1 was read as T cell modulator 198, ALR inh 99* and Glyco luc inh 0.
Screening COC(=O)c1ccc(CS(=O)(=O)c2ccc(F)cc2)o1 returned T cell modulator 207, ALR inh -2 and Glyco luc inh -1.
For O=C(CCN1CCOCC1)Nc1ccc(F)cc1 the results were T cell modulator 410, ALR inh 3 and Glyco luc inh 1.
CN(C)CCCN1C(=O)c2cccc3c([N+](=O)[O-])ccc(c23)C1=O was read as T cell modulator 831, ALR inh 69 and Glyco luc inh 57*.
For Cc1ccc(O)c(NC(=S)NC(=O)c2ccccc2Cl)c1 the results were T cell modulator 147, ALR inh 97* and Glyco luc inh -1.
For CCOC(=O)c1ccc2ncc(C(=O)OCC)c(Nc3ccc(N4CCOCC4)cc3)c2c1 the results were T cell modulator 357, ALR inh 6 and Glyco luc inh -19.
`Cc1ccc(NC(=S)NNc2ncc(C(F)(F)F)cc2Cl)cc1` gave T cell modulator 316, ALR inh -9 and Glyco luc inh -3.
`O=C(CNC(=O)c1ccccc1F)NCCN1C(=O)S/C(=C\c2ccc3c(c2)OCO3)C1=O` gave T cell modulator 505 and Glyco luc inh 2.
For S=c1[nH]c2cc(Cl)ccc2s1 the results were T cell modulator 940, ALR inh 98* and Glyco luc inh 2.
`CCOC(=O)N/N=C/c1ccc(N(CC)CC)cc1O` gave T cell modulator 595, ALR inh 99* and Glyco luc inh 16.
Screening O=C(O)c1ccc(/C=N/Nc2nc3ccccc3[nH]2)cc1 returned T cell modulator 430, ALR inh 11 and Glyco luc inh 0.
For CCN(CC)CCn1c2c(c(SCC(=O)NCc3ccccc3)nc1=O)CCC2 the results were T cell modulator 384, ALR inh -32 and Glyco luc inh -2.
Oc1ccc(N2CCN(Cc3nc4ccccc4[nH]3)CC2)cc1 was read as T cell modulator 460, ALR inh 99* and Glyco luc inh 1.
Screening CCC(NC(=O)c1cncc(Br)c1)c1ccccc1 (stereo not given) returned T cell modulator 178, ALR inh 19 and Glyco luc inh 0.
CCOc1ccc(Cc2n[nH]c(=S)n2Cc2ccccc2)cc1 was read as T cell modulator 188, ALR inh 95* and Glyco luc inh 1.
For Cc1ccc(N2CCN(C(=O)c3cccs3)CC2)cc1C the results were T cell modulator 257, ALR inh 32 and Glyco luc inh -1.
For Cc1ccc(-c2nc(NCCN(C)C)c3ccccc3n2)cc1 the results were T cell modulator 651, ALR inh 6 and Glyco luc inh inconclusive.

Assay outcomes from PubChem BioAssay.
